# Results reported in ChEMBL document CHEMBL1687738, “Effect of Candida glabrata FKS1 and FKS2 mutations on echinocandin sensitivity and kinetics of 1,3-beta-D-glucan synthase: implication for the existing susceptibility breakpoint” (Antimicrob Agents Chemother, 2009).
# Starred links: 1 amine or outer side, 2 acyl side, 3 side chain; linkers in the order of their positions; H or OH if unused. Positions of bridges follow the written chain, without caps; N, C: chain ends. Non-standard residues stand in square brackets, D forms with d. Residues, ends and D or L forms follow the SMILES beside them. *: point of attachment. pTerphenylCO(4''-OnC5H11) = CCCCCOc1ccc(-c2ccc(-c3ccc(C(=O)*)cc3)cc2)cc1; Orn(4R-OH,5R-OH) = O=C([C@H](C[C@@H](O)[C@@H](O)N[*:3])N[*:1])[*:2]; hTyr(3S-OH,4S-OH) = N[C@H](C(=O)O)[C@H](O)[C@@H](O)c1ccc(O)cc1; Pro(3S-OH,4S-Me) = C[C@H]1CN[C@H](C(=O)O)[C@H]1O; Hyp = O=C(O)[C@@H]1C[C@@H](O)CN1
# What was measured:
# Nakaseomyces glabratus [1] = experiment: Antifungal activity against Candida glabrata isolate 3168 expressing wild type Fks1p and Fks2p by CLSI method; assay type: functional
# How it was run: (§1)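 Broth microdilution MIC per CLSI M27-A3 in RPMI 1640 medium without serum. Caspofungin and micafungin stocks in sterile water; anidulafungin stock in 100% DMSO; stocks kept at −86°C.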
# Nakaseomyces glabratus [2] = experiment: Antifungal activity against Candida glabrata isolate 42997 expressing Fks1p F625S mutant and wild type Fks2p by CLSI method; assay type: functional; how it was run: as §1
# Nakaseomyces glabratus [3] = experiment: Antifungal activity against Candida glabrata isolate 5847 expressing Fks1p S629P mutant and wild type Fks2p by CLSI method; assay type: functional; how it was run: as §1
# Nakaseomyces glabratus [4] = experiment: Antifungal activity against Candida glabrata isolate 3169 expressing Fks1p D632E mutant and wild type Fks2p by CLSI method; assay type: functional; how it was run: as §1
# Nakaseomyces glabratus [5] = experiment: Antifungal activity against Candida glabrata isolate 31498 expressing wild type Fks1p and Fks2p F659 deletion mutant by CLSI method; assay type: functional; how it was run: as §1
# Nakaseomyces glabratus [6] = experiment: Antifungal activity against Candida glabrata isolate 234 expressing wild type Fks1p and Fks2p F659V mutant by CLSI method; assay type: functional; how it was run: as §1
# Nakaseomyces glabratus [7] = experiment: Antifungal activity against Candida glabrata isolate 41400 expressing wild type Fks1p and Fks2p D666G mutant by CLSI method; assay type: functional; how it was run: as §1
# Nakaseomyces glabratus [8] = experiment: Antifungal activity against Candida glabrata isolate 5416 expressing wild type Fks1p and Fks2p W1375L mutant by CLSI method; assay type: functional; how it was run: as §1
# Nakaseomyces glabratus [9] = experiment: Antifungal activity against Candida glabrata ATCC 90030 expressing wild type Fks1p and Fks2p by CLSI method in presence of 50% human serum; assay type: functional
# How it was run: (§2)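 Broth microdilution MIC per CLSI M27-A3 in RPMI 1640 supplemented with 50% serum. Caspofungin and micafungin stocks in sterile water; anidulafungin stock in 100% DMSO; stocks kept at −86°C.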
# Nakaseomyces glabratus [10] = experiment: Antifungal activity against Candida glabrata isolate 218 expressing wild type Fks1p and Fks2p by CLSI method in presence of 50% human serum; assay type: functional; how it was run: as §2
# Nakaseomyces glabratus [11] = experiment: Antifungal activity against Candida glabrata isolate 3168 expressing wild type Fks1p and Fks2p by CLSI method in presence of 50% human serum; assay type: functional; how it was run: as §2
# Nakaseomyces glabratus [12] = experiment: Antifungal activity against Candida glabrata isolate 42997 expressing Fks1p F625S mutant and wild type Fks2p by CLSI method in presence of 50% human serum; assay type: functional; how it was run: as §2
# Nakaseomyces glabratus [13] = experiment: Antifungal activity against Candida glabrata isolate 5847 expressing Fks1p S629P mutant and wild type Fks2p by CLSI method in presence of 50% human serum; assay type: functional; how it was run: as §2
# Nakaseomyces glabratus [14] = experiment: Antifungal activity against Candida glabrata isolate 21900 expressing Fks1p D632G mutant and wild type Fks2p by CLSI method in presence of 50% human serum; assay type: functional; how it was run: as §2
# Nakaseomyces glabratus [15] = experiment: Antifungal activity against Candida glabrata isolate 3169 expressing Fks1p D632E mutant and wild type Fks2p by CLSI method in presence of 50% human serum; assay type: functional; how it was run: as §2
# Nakaseomyces glabratus [16] = experiment: Antifungal activity against Candida glabrata isolate 31498 expressing wild type Fks1p and Fks2p F659 deletion mutant by CLSI method in presence of 50% human serum; assay type: functional; how it was run: as §2
# Nakaseomyces glabratus [17] = experiment: Antifungal activity against Candida glabrata isolate 234 expressing wild type Fks1p and Fks2p F659V mutant by CLSI method in presence of 50% human serum; assay type: functional; how it was run: as §2
# Nakaseomyces glabratus [18] = experiment: Antifungal activity against Candida glabrata isolate 41026 expressing wild type Fks1p and Fks2p F659S mutant by CLSI method in presence of 50% human serum; assay type: functional; how it was run: as §2
# Nakaseomyces glabratus [19] = experiment: Antifungal activity against Candida glabrata isolate 3830 expressing wild type Fks1p and Fks2p S663P mutant by CLSI method in presence of 50% human serum; assay type: functional; how it was run: as §2
# Nakaseomyces glabratus [20] = experiment: Antifungal activity against Candida glabrata isolate 41400 expressing wild type Fks1p and Fks2p D666G mutant by CLSI method in presence of 50% human serum; assay type: functional; how it was run: as §2
# Nakaseomyces glabratus [21] = experiment: Antifungal activity against Candida glabrata isolate 51916 expressing wild type Fks1p and Fks2p P667T mutant by CLSI method in presence of 50% human serum; assay type: functional; how it was run: as §2
# [22] = Inhibition of Candida glabrata isolate 218 wild type 1,3-beta-D-glucan synthase; parameters: species or system Nakaseomyces glabratus
# How it was run: (§3)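 Cells grown in YPD broth at 35°C with vigorous shaking to early stationary phase. Membrane protein extracted and glucan synthase partially purified by product entrapment. Filtration polymerization assay measured [3H]glucose incorporation into product, started by adding enzyme. Echinocandin serial dilutions spanned 0.01–10,000 ng/ml, with 1% DMSO controls for anidulafungin. IC50 from variable-slope sigmoidal fit.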
# [23] = Inhibition of Candida glabrata isolate 3168 wild type 1,3-beta-D-glucan synthase; parameters: species or system Nakaseomyces glabratus; how it was run: as §3
# [24] = target: 1,3-beta-glucan synthase component FKS1 (Candida glabrata, UniProt E2GKZ4, F625S); experiment: Inhibition of Candida glabrata isolate 42997 1,3-beta-D-glucan synthase Fks1p F625S mutant/wild type Fks2p; parameters: species or system Nakaseomyces glabratus; how it was run: as §3
# 1,3-beta-glucan synthase component FKS1 (Candida glabrata, UniProt E2GKZ4, F625S), sequence (E2GKZ4 entry or part of it F625S): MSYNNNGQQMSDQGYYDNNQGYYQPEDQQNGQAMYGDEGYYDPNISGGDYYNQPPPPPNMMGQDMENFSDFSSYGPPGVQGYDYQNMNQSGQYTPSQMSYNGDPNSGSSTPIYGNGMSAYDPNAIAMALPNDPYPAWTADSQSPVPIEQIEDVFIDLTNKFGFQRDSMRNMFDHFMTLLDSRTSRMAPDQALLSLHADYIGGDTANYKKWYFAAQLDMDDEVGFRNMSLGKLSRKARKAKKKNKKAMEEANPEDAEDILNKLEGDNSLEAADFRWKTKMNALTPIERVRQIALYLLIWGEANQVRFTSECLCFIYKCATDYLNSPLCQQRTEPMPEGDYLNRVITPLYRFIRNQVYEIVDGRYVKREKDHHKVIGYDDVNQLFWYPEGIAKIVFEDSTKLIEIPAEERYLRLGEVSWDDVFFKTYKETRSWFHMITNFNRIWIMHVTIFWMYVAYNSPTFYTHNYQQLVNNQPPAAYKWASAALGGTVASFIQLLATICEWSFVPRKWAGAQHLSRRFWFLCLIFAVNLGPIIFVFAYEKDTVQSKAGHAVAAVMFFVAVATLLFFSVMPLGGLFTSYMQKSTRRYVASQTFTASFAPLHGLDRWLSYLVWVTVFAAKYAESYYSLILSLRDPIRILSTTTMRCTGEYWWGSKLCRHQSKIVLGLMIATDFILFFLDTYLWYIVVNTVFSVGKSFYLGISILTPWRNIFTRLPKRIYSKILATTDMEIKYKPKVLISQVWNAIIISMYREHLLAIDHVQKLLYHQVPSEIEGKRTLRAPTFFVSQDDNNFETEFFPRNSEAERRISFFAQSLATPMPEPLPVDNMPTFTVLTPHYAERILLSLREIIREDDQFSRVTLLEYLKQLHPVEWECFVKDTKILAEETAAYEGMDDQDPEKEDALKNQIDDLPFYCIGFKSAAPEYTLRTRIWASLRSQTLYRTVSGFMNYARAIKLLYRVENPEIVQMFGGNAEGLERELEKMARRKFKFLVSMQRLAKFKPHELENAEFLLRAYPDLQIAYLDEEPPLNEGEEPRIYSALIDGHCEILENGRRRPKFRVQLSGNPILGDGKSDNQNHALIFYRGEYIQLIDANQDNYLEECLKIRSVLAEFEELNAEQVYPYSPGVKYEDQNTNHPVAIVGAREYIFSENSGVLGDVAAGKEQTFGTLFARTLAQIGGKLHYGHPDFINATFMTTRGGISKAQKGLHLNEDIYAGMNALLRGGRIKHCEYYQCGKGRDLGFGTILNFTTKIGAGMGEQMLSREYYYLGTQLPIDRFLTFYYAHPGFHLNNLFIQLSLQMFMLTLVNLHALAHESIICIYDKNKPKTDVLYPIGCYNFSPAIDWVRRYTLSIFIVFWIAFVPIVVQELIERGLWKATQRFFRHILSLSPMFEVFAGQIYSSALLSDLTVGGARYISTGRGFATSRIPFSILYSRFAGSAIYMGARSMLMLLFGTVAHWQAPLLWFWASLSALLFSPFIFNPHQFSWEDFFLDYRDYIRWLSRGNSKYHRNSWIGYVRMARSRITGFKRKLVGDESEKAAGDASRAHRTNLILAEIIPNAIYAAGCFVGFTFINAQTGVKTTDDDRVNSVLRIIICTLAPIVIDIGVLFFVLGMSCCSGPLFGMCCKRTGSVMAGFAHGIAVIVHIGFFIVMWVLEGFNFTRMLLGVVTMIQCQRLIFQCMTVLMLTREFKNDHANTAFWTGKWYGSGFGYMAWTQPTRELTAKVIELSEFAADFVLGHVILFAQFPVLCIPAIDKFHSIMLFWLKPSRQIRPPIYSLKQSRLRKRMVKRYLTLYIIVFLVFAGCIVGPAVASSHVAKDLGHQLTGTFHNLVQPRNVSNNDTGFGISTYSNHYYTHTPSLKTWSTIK
# [25] = target: 1,3-beta-glucan synthase component FKS1 (Candida glabrata, UniProt E2GKZ4, S629P); experiment: Inhibition of Candida glabrata isolate 5847 1,3-beta-D-glucan synthase Fks1p S629P mutant/wild type Fks2p; parameters: species or system Nakaseomyces glabratus; how it was run: as §3
# [26] = target: 1,3-beta-glucan synthase component FKS1 (Candida glabrata, UniProt E2GKZ4, D632G); experiment: Inhibition of Candida glabrata isolate 21900 1,3-beta-D-glucan synthase Fks1p D632G mutant/wild type Fks2p; parameters: species or system Nakaseomyces glabratus; how it was run: as §3
# [27] = target: 1,3-beta-glucan synthase component FKS1 (Candida glabrata, UniProt E2GKZ4, D632E); experiment: Inhibition of Candida glabrata isolate 3169 1,3-beta-D-glucan synthase Fks1p D632E mutant/wild type Fks2p; parameters: species or system Nakaseomyces glabratus; how it was run: as §3
# [28] = Inhibition of Candida glabrata isolate 42971 1,3-beta-D-glucan synthase Fks1p D632Y mutant/Fks2p R1377STOP mutant; parameters: species or system Nakaseomyces glabratus; how it was run: as §3
# [29] = Inhibition of Candida glabrata isolate 31498 1,3-beta-D-glucan synthase wild type Fks1p/Fks2p F659 deletion mutant; parameters: species or system Nakaseomyces glabratus; how it was run: as §3
# 1,3-beta-glucan synthase [30] = target: 1,3-beta-glucan synthase (Candida glabrata, UniProt F5BCZ9, F659S); experiment: Inhibition of Candida glabrata isolate 41026 1,3-beta-D-glucan synthase wild type Fks1p/Fks2p F659S mutant; parameters: species or system Nakaseomyces glabratus; how it was run: as §3
# 1,3-beta-glucan synthase [31] = target: 1,3-beta-glucan synthase (Candida glabrata, UniProt F5BCZ9, S663P); experiment: Inhibition of Candida glabrata isolate 3830 1,3-beta-D-glucan synthase wild type Fks1p/Fks2p S663P mutant; parameters: species or system Nakaseomyces glabratus; how it was run: as §3
# 1,3-beta-glucan synthase [32] = target: 1,3-beta-glucan synthase (Candida glabrata, UniProt F5BCZ9, D666E); experiment: Inhibition of Candida glabrata isolate 42031 1,3-beta-D-glucan synthase wild type Fks1p/Fks2p D666E mutant; parameters: species or system Nakaseomyces glabratus; how it was run: as §3
# 1,3-beta-glucan synthase [33] = target: 1,3-beta-glucan synthase (Candida glabrata, UniProt F5BCZ9, P667T); experiment: Inhibition of Candida glabrata isolate 51916 1,3-beta-D-glucan synthase wild type Fks1p/Fks2p P667T mutant; parameters: species or system Nakaseomyces glabratus; how it was run: as §3
# 1,3-beta-glucan synthase (Candida glabrata, UniProt F5BCZ9, P667T), sequence (F5BCZ9 entry or part of it P667T): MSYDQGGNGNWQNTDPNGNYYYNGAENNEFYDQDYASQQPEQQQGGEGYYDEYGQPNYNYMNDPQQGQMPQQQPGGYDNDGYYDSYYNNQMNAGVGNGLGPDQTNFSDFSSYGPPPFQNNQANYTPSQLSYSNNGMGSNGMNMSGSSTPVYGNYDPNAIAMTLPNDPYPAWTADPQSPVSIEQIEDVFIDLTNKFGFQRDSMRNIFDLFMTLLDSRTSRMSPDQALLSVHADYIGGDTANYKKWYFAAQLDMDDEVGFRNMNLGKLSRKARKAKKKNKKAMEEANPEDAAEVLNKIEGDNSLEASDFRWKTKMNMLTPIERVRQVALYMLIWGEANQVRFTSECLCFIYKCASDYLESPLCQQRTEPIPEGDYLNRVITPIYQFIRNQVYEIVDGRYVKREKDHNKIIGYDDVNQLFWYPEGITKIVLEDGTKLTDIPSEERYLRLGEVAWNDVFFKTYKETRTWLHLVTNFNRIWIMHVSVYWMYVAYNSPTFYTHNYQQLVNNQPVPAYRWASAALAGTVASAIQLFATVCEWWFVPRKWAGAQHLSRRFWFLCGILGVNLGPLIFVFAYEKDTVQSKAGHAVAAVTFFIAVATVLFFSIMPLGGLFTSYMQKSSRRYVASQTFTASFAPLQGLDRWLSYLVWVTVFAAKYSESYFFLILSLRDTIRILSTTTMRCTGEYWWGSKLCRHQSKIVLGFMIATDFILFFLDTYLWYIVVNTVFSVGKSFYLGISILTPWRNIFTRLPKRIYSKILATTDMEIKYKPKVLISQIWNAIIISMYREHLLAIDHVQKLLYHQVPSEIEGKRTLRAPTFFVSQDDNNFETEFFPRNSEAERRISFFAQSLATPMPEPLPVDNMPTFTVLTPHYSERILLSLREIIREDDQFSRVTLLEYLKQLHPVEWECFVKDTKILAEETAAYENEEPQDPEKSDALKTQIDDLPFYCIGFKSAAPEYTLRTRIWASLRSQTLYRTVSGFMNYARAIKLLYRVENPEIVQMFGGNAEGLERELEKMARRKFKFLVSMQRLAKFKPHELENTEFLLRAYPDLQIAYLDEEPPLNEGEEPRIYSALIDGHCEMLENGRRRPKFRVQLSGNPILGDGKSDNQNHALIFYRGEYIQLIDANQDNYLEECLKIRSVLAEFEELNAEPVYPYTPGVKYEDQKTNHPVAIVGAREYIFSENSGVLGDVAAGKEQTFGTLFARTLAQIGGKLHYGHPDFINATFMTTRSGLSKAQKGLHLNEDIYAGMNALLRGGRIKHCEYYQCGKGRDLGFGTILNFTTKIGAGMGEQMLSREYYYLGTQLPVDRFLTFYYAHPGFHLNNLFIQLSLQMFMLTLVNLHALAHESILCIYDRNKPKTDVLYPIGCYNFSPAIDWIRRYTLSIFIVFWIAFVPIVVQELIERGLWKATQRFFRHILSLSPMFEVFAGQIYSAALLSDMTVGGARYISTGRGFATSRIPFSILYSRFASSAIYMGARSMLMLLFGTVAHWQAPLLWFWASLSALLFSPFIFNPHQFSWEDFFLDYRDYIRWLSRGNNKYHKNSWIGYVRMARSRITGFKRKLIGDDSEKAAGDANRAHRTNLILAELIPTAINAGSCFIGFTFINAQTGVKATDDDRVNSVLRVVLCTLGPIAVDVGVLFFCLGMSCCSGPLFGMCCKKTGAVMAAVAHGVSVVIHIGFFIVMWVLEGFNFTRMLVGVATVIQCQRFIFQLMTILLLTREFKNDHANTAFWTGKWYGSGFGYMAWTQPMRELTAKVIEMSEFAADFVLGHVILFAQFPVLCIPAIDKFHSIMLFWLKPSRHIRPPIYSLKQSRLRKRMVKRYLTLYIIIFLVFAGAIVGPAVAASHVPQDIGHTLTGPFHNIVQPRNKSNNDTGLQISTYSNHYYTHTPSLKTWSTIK
# 1,3-beta-glucan synthase [34] = target: 1,3-beta-glucan synthase (Candida glabrata, UniProt F5BCZ9, W1375L); experiment: Inhibition of Candida glabrata isolate 5416 1,3-beta-D-glucan synthase wild type Fks1p/Fks2p W1375L mutant; parameters: species or system Nakaseomyces glabratus; how it was run: as §3
# Nakaseomyces glabratus [35] = experiment: Ratio of IC50 for Candida glabrata wild type 1,3-beta-glucan synthase to IC50 for Candida glabrata 1,3-beta-glucan synthase mutant
compound,measurement,setting,value
"CCCCCOc1ccc(-c2ccc(-c3ccc(C(=O)N[C@H]4C[C@@H](O)[C@@H](O)NC(=O)[C@@H]5[C@@H](O)[C@@H](C)CN5C(=O)[C@H]([C@@H](C)O)NC(=O)[C@H]([C@H](O)[C@@H](O)c5ccc(O)cc5)NC(=O)[C@@H]5C[C@@H](O)CN5C(=O)[C@H]([C@@H](C)O)NC4=O)cc3)cc2)cc1 [ANIDULAFUNGIN] ({pTerphenylCO(4''-OnC5H11)}-[Orn(4R-OH,5R-OH)]T[Hyp][hTyr(3S-OH,4S-OH)]T[Pro(3S-OH,4S-Me)]; lactam 1-C)",MIC,Nakaseomyces glabratus [1],0.03 µg/mL
same,MIC,Nakaseomyces glabratus [2],2 µg/mL
same,MIC,Nakaseomyces glabratus [3],4 µg/mL
same,MIC,Nakaseomyces glabratus [4],2 µg/mL
same,MIC,Nakaseomyces glabratus [5],2 µg/mL
same,MIC,Nakaseomyces glabratus [6],1 µg/mL
same,MIC,Nakaseomyces glabratus [7],2 µg/mL
same,MIC,Nakaseomyces glabratus [8],0.25 µg/mL
same,MIC,Nakaseomyces glabratus [9],0.5 µg/mL
same,MIC,Nakaseomyces glabratus [10],0.5 µg/mL
same,MIC,Nakaseomyces glabratus [11],0.5 µg/mL
same,MIC,Nakaseomyces glabratus [12],8 µg/mL
same,MIC,Nakaseomyces glabratus [13],8 µg/mL
same,MIC,Nakaseomyces glabratus [14],8 µg/mL
same,MIC,Nakaseomyces glabratus [15],8 µg/mL
same,MIC,Nakaseomyces glabratus [16],8 µg/mL
same,MIC,Nakaseomyces glabratus [17],8 µg/mL
same,MIC,Nakaseomyces glabratus [18],16 µg/mL
same,MIC,Nakaseomyces glabratus [19],8 µg/mL
same,MIC,Nakaseomyces glabratus [20],8 µg/mL
same,MIC,Nakaseomyces glabratus [21],8 µg/mL
same,IC50,[22],0.00125 µg/mL
same,IC50,[23],0.00158 µg/mL
same,IC50,[24],97 nM
same,IC50,[25],3380 nM
same,IC50,[26],89.3 nM
same,IC50,[27],133 nM
same,IC50,[28],2.5435 µg/mL
same,IC50,[29],0.16 µg/mL
same,IC50,"1,3-beta-glucan synthase [30]",753 nM
same,IC50,"1,3-beta-glucan synthase [31]",3510 nM
same,IC50,"1,3-beta-glucan synthase [32]",112 nM
same,IC50,"1,3-beta-glucan synthase [33]",87.3 nM
same,IC50,"1,3-beta-glucan synthase [34]",74.7 nM
same,Ratio IC50,Nakaseomyces glabratus [35],54
